Measured values from ChEMBL document CHEMBL3758154, “Rotenoids, Flavonoids, and Chalcones from the Root Bark of Millettia usaramensis” (J Nat Prod, 2015).
pIC50: −log10 of the molar value.

Assays:
Plasmodium falciparum [1] = experiment: Antiplasmodial activity against chloroquine-sensitive Plasmodium falciparum 3D7 assessed as inhibition of parasite growth after 72 hrs by DAPI staining-based confocal microscopic analysis; type: functional, organism-based; conditions: 3D7, 72 h
Summary of the method: (§1)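 Sorbitol-synchronized asexual P. falciparum in human O+ erythrocytes (RPMI, Hepes, hypoxanthine, 5% human serum, AlbuMAX II), ring stage at 2% parasitemia, 0.3% hematocrit. Three-step log dilutions from 40 μM top, 0.4% DMSO final. 72 h at 37 °C, 5% CO2. Saponin/Triton X/EDTA/DAPI stain overnight, confocal imaging counts parasites.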

Plasmodium falciparum [2] = experiment: Antiplasmodial activity against chloroquine-resistant Plasmodium falciparum Dd2 assessed as inhibition of parasite growth after 72 hrs by DAPI staining-based confocal microscopic analysis; type: functional, organism-based; conditions: Dd2, 72 h; summary of the method: as §1
HEK293 = experiment: Cytotoxicity against HEK293 cells assessed as cell viability after 72 hrs by resazurin-based plate reader analysis; conditions: Homo sapiens, HEK293, 72 h
Summary of the method: (§2)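 HEK293 cells grown in DMEM with 10% FCS, seeded at 2000 cells/well and left overnight to adhere at 37 °C, 5% CO2. Compounds were tested at a final 40 μM in 0.4% DMSO. After 72 h exposure, 44 μM resazurin in serum-free DMEM was added for 4−6 h and fluorescence read at 530/595 nm. Growth was normalised to 5 μM puromycin and 0.4% DMSO controls, with IC50 from variable-slope nonlinear regression.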

[3] = Cytotoxicity against HEK293 cells assessed as cell viability at 40 uM after 72 hrs by resazurin-based plate reader analysis; conditions: human, read-out: Activity; summary of the method: as §2
MDA-MB-231 = experiment: Cytotoxicity against human MDA-MB-231 cells assessed as cell viability after 72 hrs by Alamar Blue assay; type: functional, cell-based; conditions: MDA-MB-231, 72 h
Summary of the method: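 MDA-MB-231 cells in DMEM with 10% FBS, 2 mM L-glutamine, penicillin and streptomycin were seeded at 10 000 cells/well and grown 24 h. Medium was replaced with drug or vehicle (0.1% or 1.0% DMSO) for 72 h. Viability was read by Alamar Blue absorbance at 570 nm (600 nm reference) as % of vehicle control, from six replicates in at least six independent experiments.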

Plasmodium falciparum [4] = experiment: Antiplasmodial activity against chloroquine-sensitive Plasmodium falciparum 3D7 assessed as inhibition of parasite growth at 100 uM after 72 hrs by DAPI staining-based confocal microscopic analysis; type: functional; conditions: 3D7, 72 h
Plasmodium falciparum [5] = experiment: Antiplasmodial activity against chloroquine-resistant Plasmodium falciparum Dd2 assessed as inhibition of parasite growth at 100 uM after 72 hrs by DAPI staining-based confocal microscopic analysis; type: functional; conditions: Dd2, 72 h
Plasmodium falciparum [6] = experiment: Antiplasmodial activity against chloroquine-resistant Plasmodium falciparum Dd2 assessed as inhibition of parasite growth at 40 uM after 72 hrs by DAPI staining-based confocal microscopic analysis; type: functional; conditions: Dd2, 72 h; summary of the method: as §1
[7] = Cytotoxicity against HEK293 cells assessed as cell viability at 20 uM after 72 hrs by resazurin-based plate reader analysis; conditions: human, read-out: Activity

Compound | pIC50 (Plasmodium falciparum [1]) | pIC50 (Plasmodium falciparum [2]) | pIC50 (MDA-MB-231) | other results
COc1ccc(C[C@H](N)C(=O)N[C@H]2[C@@H](O)[C@H](n3cnc4c(N(C)C)ncnc43)O[C@@H]2CO)cc1 [PUROMYCIN] | 7.64 | 7.34 | – | pIC50 (HEK293): 6.44
CCN(CC)CCCC(C)Nc1ccnc2cc(Cl)ccc12 (configuration not stated) [CHLOROQUINE] | – | – | – | viability at 72 h, 40 µM [3]: 51%
CC(C)=CCC/C(C)=C/COc1ccc(C(=O)/C=C/c2ccc(O)cc2)c(O)c1 | – | – | 3.90 | –
CC(C)=CCC/C(C)=C/COc1ccc(/C=C/C(=O)c2ccc(O)cc2O)cc1 | 5.44 | 5.16 | – | –
CC1(C)C=Cc2c(ccc3c2O[C@@H]2COc4cc5c(cc4[C@]2(O)C3=O)OCO5)O1 | – | – | 4.21 | –
COc1ccc2nc3cc(Cl)ccc3c(Nc3cc(CN4CCCC4)c(O)c(CN4CCCC4)c3)c2n1 [PYRONARIDINE] | 8.44 | 8.12 | – | –
CC1(C)C=Cc2c(ccc3c2O[C@@H]2COc4cc5c(cc4[C@@]2(O)C3=O)OCO5)O1 | – | – | 4.00 | inhibition at 100 µM (Plasmodium falciparum [4]): 28%; inhibition at 100 µM (Plasmodium falciparum [5]): 29%
COc1ccc2c(c1CC=C(C)C)O[C@@H]1COc3cc4c(cc3[C@@]1(O)C2=O)OCO4 | – | – | 4.59 | –
COc1cc2c(cc1-c1coc3c4c(ccc3c1=O)OC(C)(C)C=C4)OCO2 | – | – | – | inhibition at 100 µM (Plasmodium falciparum [4]): 94%; inhibition at 100 µM (Plasmodium falciparum [5]): 81%
CCc1nc(N)nc(N)c1-c1ccc(Cl)cc1 [PYRIMETHAMINE] | – | – | – | viability at 72 h, 40 µM [3]: 75%; inhibition at 40 µM (Plasmodium falciparum [6]): 62%
C[C@H]1[C@H](OC(=O)CCC(=O)O)O[C@@H]2O[C@@]3(C)CC[C@H]4[C@H](C)CC[C@@H]1[C@@]24OO3 [ARTESUNATE] | 9.30 | 9.35 | – | viability at 72 h, 20 µM [7]: 73%
O=C1c2ccc3c(c2O[C@@H]2COc4cc5c(cc4[C@@]12O)OCO5)OCO3 | – | – | 4.06 | inhibition at 100 µM (Plasmodium falciparum [4]): 99%; inhibition at 100 µM (Plasmodium falciparum [5]): 90%
O[C@@H]1c2ccc3c(c2O[C@@H]2COc4cc5c(cc4[C@@]12O)OCO5)OCO3 | – | – | < 3.55 | –
C[C@H]1[C@@H](O)O[C@@H]2O[C@@]3(C)CC[C@H]4[C@H](C)CC[C@@H]1[C@@]24OO3 [ARTENIMOL] | 10.00 | 9.84 | – | viability at 72 h, 40 µM [3]: 54%; viability at 72 h, 20 µM [7]: 50%
CC(C)=CCC/C(C)=C/COc1ccc(/C=C/CO)cc1 | – | – | 3.68 | –
COc1cc2c(cc1OC)[C@]1(O)C(=O)c3ccc4c(c3O[C@@H]1CO2)C=CC(C)(C)O4 [TEPHROSIN] | 4.88 | 4.92 | – | –
